Series [1] has as its system Mus musculus. Put plainly: Tested for increase in foot-pad thickness (mm) by its effect on cellular immune response in mice against sheep red blood cells by DHR method in experiment 13 at dose 12 mg/kg. The format is functional. A digest of the protocol:
(§1)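 Male ICR mice, 8-10 weeks old, groups of four, were sensitized with 1 × 10^8 SRBC in PBS into one hind footpad and dosed sc in the inguinal region, in saline or in saline with 1% Me2SO. Four days later the other footpad was challenged with 1 × 10^8 SRBC. Foot thickness was gauged just before and 24 h after challenge, and the increase was reported as mean of four ± SE.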

In series [2] the test system is Mus musculus. Put plainly: Effect on humoral immune response in mice against sheep red blood cells by the plaque-forming cell (PFC/10e6 spleen cells) method in experiment 4 at dose 12 mg/kg. It is filed as functional. In short, it runs like this:
(§2)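 Male CDF1 (Balb/c × DBA/2Cr) mice, 8-10 weeks old, groups of four, were immunized iv with 1 × 10^8 SRBC in PBS. After 24 h they received a single sc inguinal dose in saline, or as a suspension in saline with 1% Me2SO. Spleens were taken 4 days later and hemolytic plaque-forming cells counted by Cunningham's method. Values are the mean of four mice ± SE, with a paired Student's t test against the control.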

Series [3] relates to Mus musculus. In words: Effect on humoral immune response in mice against sheep red blood cells by the plaque-forming cell (PFC/10e6 spleen cells) method in experiment 4 at dose 3 mg/kg. It is filed as functional. A digest of the protocol: as §2
The subject of series [4] is Mus musculus. Put plainly: Tested for increase in foot-pad thickness (mm) by its effect on cellular immune response in mice against sheep red blood cells by the DHR method in experiment 13 at dose 3 mg/kg. It is filed as functional. In short, it runs like this:
as §1

Series [5] deals with Mus musculus. Put plainly: Effect on humoral immune response in mice against sheep red blood cells by the plaque-forming cell (PFC/10e6 spleen cells) method in experiment 7 at dose 3 mg/kg. It is filed as functional. In short, it runs like this:
(§3)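 Male mice, 8–10 weeks old, CDF1 (Balb/c × DBA/2Cr) in experiment 7. Groups of four were immunized iv with 1 × 10^8 SRBC in PBS. After 24 h, compound was given sc in the inguinal region in saline or saline/1% Me2SO. Four days later, splenic hemolytic plaque-forming cells were counted by the Cunningham method and expressed per 10^6 spleen cells. Values are the mean of four mice ± SE.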

Series [6] relates to Mus musculus. In words: Effect on humoral immune response in mice against sheep red blood cells by the plaque-forming cell (PFC/10e6 spleen cells) method in experiment 7 at dose 12 mg/kg. It is filed as functional. A digest of the protocol:
as §3

Series [7] deals with Mus musculus. In words: Tested for increase in foot-pad thickness (mm) by its effect on cellular immune response in mice against sheep red blood cells by the DHR method in experiment 16 at dose 3 mg/kg. It is filed as functional. A digest of the protocol:
(§4)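 Male mice, 8–10 weeks old, ICR strain. Groups of four were sensitized with 1 × 10^8 SRBC in PBS into one hind footpad, with compound given sc in the inguinal region in saline or saline/1% Me2SO. Four days later, 1 × 10^8 SRBC were injected into the other hind footpad. Foot thickness was measured with a dial gauge just before and 24 h after this challenge, and the increase was taken as the difference. Values are the mean of four mice ± SE.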

Series [8] deals with Mus musculus. In words: Tested for increase in foot-pad thickness (mm) by its effect on cellular immune response in mice against sheep red blood cells by DHR method in experiment 16 at dose 12 mg/kg. The format is functional. A digest of the protocol:
as §4

Series [9] concerns Mus musculus. In words: Tested for increase in foot-pad thickness (mm) by its effect on cellular immune response in mice against sheep red blood cells by the DHR method in experiment 12 at dose 3 mg/kg. The format is functional. In short, it runs like this: (§5)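 Delayed-type hypersensitivity was run in male CDF1 (Balb/c × DBA/2Cr) mice, 8-10 weeks old, groups of four. Mice were sensitized with 1 × 10^8 SRBC in PBS into one hind footpad, with sc inguinal dosing in saline or in 1% Me2SO-saline. Four days later the opposite footpad was challenged with 1 × 10^8 SRBC. The read-out was the gauge-measured increase in thickness from just before to 24 h after challenge, as mean ± SE (n = 4).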

In series [10] the test system is Mus musculus. Put plainly: Effect on humoral immune response in mice against sheep red blood cells by the plaque-forming cell (PFC/10e6 spleen cells) method in experiment 3 at dose 12 mg/kg. The format is functional. A digest of the protocol: (§6)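 Male ICR mice, 8-10 weeks old, groups of four, were immunized iv with 1 × 10^8 SRBC in PBS. After 24 h they received a single sc inguinal dose in saline, or as a suspension in saline with 1% Me2SO. Splenic hemolytic plaque-forming cells were counted 4 days later by Cunningham's method. Values are the mean of four ± SE, with a paired t test against the control.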

Series [11] deals with Mus musculus. Put plainly: Tested for increase in foot-pad thickness (mm) by its effect on cellular immune response in mice against sheep red blood cells by DHR method in experiment 12 at dose 12 mg/kg. It is filed as functional. A digest of the protocol: as §5
Series [12] deals with Mus musculus. Put plainly: Effect on humoral immune response in mice against sheep red blood cells by the plaque-forming cell (PFC/10e6 spleen cells) method in experiment 3 at dose 3 mg/kg. It is filed as functional. In short, it runs like this: as §6
Series [13] has as its system Mus musculus. In words: Tested for increase in foot-pad thickness (mm) by its effect on cellular immune response in mice against sheep red blood cells by the DHR method in experiment 11 at dose 3 mg/kg. The format is functional. A digest of the protocol:
as §1

Series [14] has as its system Mus musculus. Put plainly: Tested for increase in foot-pad thickness (mm) by its effect on cellular immune response in mice against sheep red blood cells by DHR method in experiment 11 at dose 12 mg/kg. It is filed as functional. In short, it runs like this:
as §1

Series [15] in a line: (§7) Acute lethal dose was determined in mice upon intravenous administration. The format is ADME, organism-based. Conditions: mouse, in vivo. In short, it runs like this: (§8)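 Male mice, 8–10 weeks old, CDF1 (Balb/c × DBA/2Cr). Groups of six dosed once, either iv or sc. Three to five dose levels were chosen from 400, 300, 150, 80, 40, 20 and 10 mg/kg. LD50 was calculated by the Litchfield–Wilcoxon method. Vehicle was saline or saline with 1% Me2SO, depending on compound.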

For series [16], the system named is Mus musculus. Put plainly: Effect on humoral immune response in mice against sheep red blood cells by the plaque-forming cell (PFC/10e 6 spleen cells) method in experiment 2 at dose 12 mg/kg. It is filed as functional. A digest of the protocol: as §6
The test system of series [17] is Mus musculus. Put plainly: Acute lethal dose was determined in mice upon subcutaneous administration. The format is ADME, organism-based. Conditions: in vivo, sc. A digest of the protocol: as §8
In series [18] the test system is Mus musculus. In words: Effect on humoral immune response in mice against sheep red blood cells by the plaque-forming cell (PFC/10e 6 spleen cells) method in experiment 2 at dose 3 mg/kg. The format is functional. A digest of the protocol:
as §6

The test system of series [19] is Mus musculus. Put plainly: Effect on humoral immune response in mice against sheep red blood cells by the plaque-forming cell (PFC/10e 6 spleen cells) method in experiment 1 at dose 3 mg/kg. It is filed as functional. In short, it runs like this: as §2
The test system of series [20] is Mus musculus. The description is as §7. The format is ADME, organism-based. The note with it: in vivo. A digest of the protocol: as §8
The subject of series [21] is Mus musculus. Put plainly: Effect on humoral immune response in mice against sheep red blood cells by the plaque-forming cell (PFC/10e 6 spleen cells) method in experiment 1 at dose 12 mg/kg. It is filed as functional. In short, it runs like this:
as §2

Series [22] concerns Mus musculus. In words: Tested for increase in foot-pad thickness (mm) by its effect on cellular immune response in mice against sheep red blood cells by DHR method in experiment 10 at dose 12 mg/kg. It is filed as functional. In short, it runs like this: as §1
Series [23] has as its system Mus musculus. In words: Tested for increase in foot-pad thickness (mm) by its effect on cellular immune response in mice against sheep red blood cells by the DHR method in experiment 10 at dose 3 mg/kg. It is filed as functional. A digest of the protocol:
as §1

Series [24] relates to Mus musculus. In words: Tested for increase in foot-pad thickness (mm) by its effect on cellular immune response in mice against sheep red blood cells by DHR method in experiment 14 at dose 12 mg/kg. The format is functional. In short, it runs like this: as §5
Series [25] relates to Mus musculus. Put plainly: Effect on humoral immune response in mice against sheep red blood cells by the plaque-forming cell (PFC/10e6 spleen cells) method in experiment 5 at dose 3 mg/kg. The format is functional. In short, it runs like this: as §2
Series [26] relates to Mus musculus. Put plainly: Effect on humoral immune response in mice against sheep red blood cells by the plaque-forming cell (PFC/10e6 spleen cells) method in experiment 5 at dose 12 mg/kg. It is filed as functional. In short, it runs like this: as §2
Series [27] concerns Mus musculus. Put plainly: Tested for increase in foot-pad thickness (mm) by its effect on cellular immune response in mice against sheep red blood cells by the DHR method in experiment 14 at dose 3 mg/kg. It is filed as functional. A digest of the protocol: as §5
Series [28] relates to Mus musculus. In words: Effect on humoral immune response in mice against sheep red blood cells by the plaque-forming cell (PFC/10e6 spleen cells) method in experiment 6 at dose 12 mg/kg. The format is functional. In short, it runs like this: as §2
Series [29] deals with Mus musculus. In words: Tested for increase in foot-pad thickness (mm) by its effect on cellular immune response in mice against sheep red blood cells by the DHR method in experiment 15 at dose 3 mg/kg. The format is functional. In short, it runs like this: as §4
Series [30] deals with Mus musculus. Put plainly: Tested for increase in foot-pad thickness (mm) by its effect on cellular immune response in mice against sheep red blood cells by DHR method in experiment 15 at dose 12 mg/kg. It is filed as functional. In short, it runs like this: as §4
In series [31] the test system is Mus musculus. In words: Effect on humoral immune response in mice against sheep red blood cells by the plaque-forming cell (PFC/10e6 spleen cells) method in experiment 6 at dose 3 mg/kg. The format is functional. A digest of the protocol: as §2

This is an account of results in ChEMBL document CHEMBL1121366, “Synthesis and immunological activity of 5,6,6a,8,9,11a-hexahydronaphth[1',2':4,5]imidazo[2,1-b]thiazoles and 5,6,6a,9,10,11a-hexahydroanaphth[2',1':4,5]imidazo[2,1-b]thiazoles” (J Med Chem, 1980).

Consider `Clc1ccc2c(c1)CCC1N=C3SCCN3C21` (configuration not stated), for which the Increase in footpad thickness in series [1] worked out at 0.28 mm; in [4] it was 0.27 mm. The PFC in [2] came out at 1700; in series [3] it was 1880.
For `Brc1ccc2c(c1)C1N=C3SCCN3C1CC2` (trans isomer), the PFC in series [5] is reported as 740; in series [6], 920. Besides, the Increase in footpad thickness in [7] came out at 0.35 mm; in series [8], 0.31 mm.
Take `Fc1ccc2c(c1)CCC1C2N=C2SCCN21` (trans isomer): the Increase in footpad thickness in series [9] and in series [11] was 0.44 mm in each case. For the same compound, the PFC came out at 1620 in [10] and 1970 in series [12].
Turning to `c1ccc2c(c1)CCC1N=C3SCCN3C21` (stereo in doubt), the Increase in footpad thickness in series [13] amounted to 0.37 mm; in series [14], 0.38 mm. Also, the LD50 in [15] came to 20 mg/kg; in series [17] it was 68 mg/kg. Also, the PFC in series [16] is 1610; in [18], 1800.
For `c1ccc2c(c1)CCC1C2N=C2SCCN21` (trans isomer), the PFC in series [19] came to 1100; in [21], 1500. Besides, the values for the 50% lethal dose (LD50) in [20] and in series [17] were 67 mg/kg and 320 mg/kg, respectively. Also, the Increase in footpad thickness amounted to 0.42 mm in [22] and 0.57 mm in series [23].
Consider `Clc1ccc2c(c1)CCC1C2N=C2SCCN21` (trans isomer), for which the values for the Increase in footpad thickness in series [24] and in series [27] were 0.46 mm and 0.5 mm, respectively. The PFC came out at 1530 in series [25] and 790 in [26].
On to `Brc1ccc2c(c1)C1N=C3SCCN3C1CC2` (cis isomer), for which the figures for the PFC in [28] and in series [31] were 1495 and 960, respectively. Also, the figures for the Increase in footpad thickness in [29] and in [30] were 0.36 mm and 0.45 mm, respectively.

The term LD50 denotes the dose expected to kill half of the subjects tested.
